According to ChEMBL document CHEMBL2331504, “New pyrazole derivatives containing 1,2,4-triazoles and benzoxazoles as potent antimicrobial and analgesic agents” (2013):
In brackets after ≈: the same amount, converted by molar mass.

How the values were obtained:
Type in all cases: functional
Escherichia coli = assay: Antimicrobial activity against Escherichia coli after 16 hrs by serial dilution method
How it was run: (§1)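 Tube broth serial dilution in trypticase soya broth, from 1 mg/mL DMF stocks. Cultures were grown 6 h at 37 °C, adjusted to a McFarland standard, then diluted to a 10^5 cfu/mL inoculum. Tubes were incubated 16 h at 37 °C, alongside inoculum and broth controls and ceftriaxone or fluconazole reference. MIC was read as the tubes showing no visible growth.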

Pseudomonas aeruginosa = assay: Antimicrobial activity against Pseudomonas aeruginosa after 16 hrs by serial dilution method; how it was run: as §1
Rattus norvegicus [1] = assay: Analgesic activity against Wistar albino rat at 200 mg/kg, ip measured immediately after compound administration by tail flick method (reference value: 1.9 +/- 0.12 %); details: route intraperitoneal, read-out: INH
Candida albicans = assay: Antimicrobial activity against Candida albicans after 16 hrs by serial dilution method; how it was run: as §1
Rattus norvegicus [2] = assay: Analgesic activity against Wistar albino rat at 200 mg/kg, ip measured immediately after 120 mins post compound treatment by tail flick method (reference value: 2.22 +/- 0.07 %); details: 2 h, route intraperitoneal, read-out: INH
Bacillus subtilis = assay: Antimicrobial activity against Bacillus subtilis after 16 hrs by serial dilution method; how it was run: as §1
Staphylococcus aureus = assay: Antimicrobial activity against Staphylococcus aureus after 16 hrs by serial dilution method; how it was run: as §1
Rattus norvegicus [3] = assay: Analgesic activity against Wistar albino rat at 200 mg/kg, ip measured immediately after 60 mins post compound treatment by tail flick method (reference value: 4.18 +/- 0.13 %); details: 1 h, route intraperitoneal, read-out: INH
Rattus norvegicus [4] = assay: Analgesic activity against Wistar albino rat at 200 mg/kg, ip measured immediately after 30 mins post compound treatment by tail flick method (reference value: 4.20 +/- 0.12 %); details: 0.5 h, route intraperitoneal
Rattus norvegicus [5] = assay: Analgesic activity against Wistar albino rat at 2 mg/kg, ip measured immediately after compound administration by tail flick method (reference value: 1.9 +/- 0.12 %); details: route intraperitoneal
Rattus norvegicus [6] = assay: Analgesic activity against Wistar albino rat at 2 mg/kg, ip measured immediately after 60 mins post compound treatment by tail flick method (reference value: 4.18 +/- 0.13 %); details: 1 h, route intraperitoneal
Rattus norvegicus [7] = assay: Analgesic activity against Wistar albino rat at 2 mg/kg, ip measured immediately after 30 mins post compound treatment by tail flick method (reference value: 4.20 +/- 0.12 %); details: 0.5 h, route intraperitoneal
Rattus norvegicus [8] = assay: Analgesic activity against Wistar albino rat at 2 mg/kg, ip measured immediately after 120 mins post compound treatment by tail flick method (reference value: 2.22 +/- 0.07 %); details: 2 h, route intraperitoneal

Row | Compound | MIC (Escherichia coli) [µg/mL] | MIC (Pseudomonas aeruginosa) [µg/mL] | tail-flick reaction time at 200 mg/kg (Rattus norvegicus [1]) [%] | MIC (Candida albicans) [µg/mL] | tail flick reaction time at 200 mg/kg (Rattus norvegicus [2]) [%] | MIC (Bacillus subtilis) [µg/mL] | MIC (Staphylococcus aureus) [µg/mL] | tail-flick reaction time at 200 mg/kg (Rattus norvegicus [3]) [%] | inhibition in vivo at 200 mg/kg (Rattus norvegicus [4]) [%] | inhibition in vivo at 2 mg/kg (Rattus norvegicus [5]) [%] | inhibition in vivo at 2 mg/kg (Rattus norvegicus [6]) [%] | inhibition in vivo at 2 mg/kg (Rattus norvegicus [7]) [%] | inhibition in vivo at 2 mg/kg (Rattus norvegicus [8]) [%]
1 | CSc1ccc(-c2n[nH]cc2/C=N/n2c(S)nnc2-c2ccncc2)cc1 | 3.12 (≈ 7.94 µM) | 6.25 (≈ 15.9 µM) | 2.62 | 12.5 (≈ 31.8 µM) | 2.9 | 3.12 (≈ 7.94 µM) | 3.12 (≈ 7.94 µM) | 2.83 | 2.77 | – | – | – | –
2 | CSc1ccc(-c2n[nH]cc2/C=N/Nc2nc3cc(Cl)cc(Cl)c3o2)cc1 | 12.5 (≈ 29.9 µM) | 12.5 (≈ 29.9 µM) | 3.25 | 25 (≈ 59.8 µM) | 3.63 | 12.5 (≈ 29.9 µM) | 6.25 (≈ 14.9 µM) | 3.57 | 3.42 | – | – | – | –
3 | Sc1nnc(COc2cccc3ccccc23)n1/N=C/c1c[nH]nc1-c1cc(Cl)sc1Cl | 3.12 (≈ 6.23 µM) | 1.61 (≈ 3.22 µM) | 2.67 | 6.25 (≈ 12.5 µM) | 2.2 | 1.61 (≈ 3.22 µM) | 1.61 (≈ 3.22 µM) | 2.28 | 2.52 | – | – | – | –
4 | O=C(CSc1nc2ccccc2o1)N/N=C/c1c[nH]nc1-c1cc(Cl)sc1Cl | 3.12 (≈ 6.91 µM) | 6.25 (≈ 13.8 µM) | 2.55 | 25 (≈ 55.3 µM) | 3.06 | 3.12 (≈ 6.91 µM) | 6.25 (≈ 13.8 µM) | 2.93 | 2.82 | – | – | – | –
5 | Clc1cc(Cl)c2oc(N/N=C/c3c[nH]nc3-c3ccc(-c4ccccc4)cc3)nc2c1 | 12.5 (≈ 27.9 µM) | 12.5 (≈ 27.9 µM) | 2.43 | 25 (≈ 55.8 µM) | 2.95 | 25 (≈ 55.8 µM) | 12.5 (≈ 27.9 µM) | 2.77 | 2.65 | – | – | – | –
6 | OC(Cn1cncn1)(Cn1cncn1)c1ccc(F)cc1F [FLUCONAZOLE] | – | – | – | 6.25 (≈ 20.4 µM) | – | – | – | – | – | – | – | – | –
7 | Clc1ccc(-c2n[nH]cc2/C=N/Nc2nc3cc(Cl)cc(Cl)c3o2)c(Cl)c1 | 12.5 (≈ 28.3 µM) | 3.12 (≈ 7.08 µM) | 2.75 | 12.5 (≈ 28.3 µM) | 3.2 | 6.25 (≈ 14.2 µM) | 12.5 (≈ 28.3 µM) | 3.05 | 2.92 | – | – | – | –
8 | CO/N=C(\C(=O)N[C@@H]1C(=O)N2C(C(=O)O)=C(CSc3nc(=O)c(O)nn3C)CS[C@H]12)c1csc(N)n1 [CEFTRIAXONE] | 1.61 (≈ 2.91 µM) | 1.61 (≈ 2.91 µM) | – | – | – | 1.61 (≈ 2.91 µM) | 3.12 (≈ 5.63 µM) | – | – | – | – | – | –
9 | Cc1ccc(-c2nnc(S)n2/N=C/c2c[nH]nc2-c2ccc(Cl)cc2Cl)cn1 | 3.12 (≈ 7.26 µM) | 1.61 (≈ 3.75 µM) | 2.93 | 6.25 (≈ 14.5 µM) | 2.98 | 1.61 (≈ 3.75 µM) | 3.12 (≈ 7.26 µM) | 4.15 | 3.5 | – | – | – | –
10 | O=C(CSc1nc2ccccc2o1)N/N=C/c1c[nH]nc1-c1ccc(-c2ccccc2)cc1 | 25 (≈ 55.1 µM) | 12.5 (≈ 27.6 µM) | 3.13 | 25 (≈ 55.1 µM) | 3.63 | 12.5 (≈ 27.6 µM) | 12.5 (≈ 27.6 µM) | 3.43 | 3.27 | – | – | – | –
11 | CSc1ccc(-c2n[nH]cc2/C=N/NC(=O)CSc2nc3ccccc3o2)cc1 | 6.25 (≈ 14.8 µM) | 6.25 (≈ 14.8 µM) | 3.05 | 12.5 (≈ 29.5 µM) | 3.83 | 12.5 (≈ 29.5 µM) | 6.25 (≈ 14.8 µM) | 3.53 | 3.15 | – | – | – | –
12 | O=C(CSc1nc2ccccc2o1)N/N=C/c1c[nH]nc1-c1ccc(Cl)cc1Cl | 3.12 (≈ 7 µM) | 6.25 (≈ 14 µM) | 2.27 | 12.5 (≈ 28 µM) | 3.62 | 6.25 (≈ 14 µM) | 12.5 (≈ 28 µM) | 3.45 | 3.38 | – | – | – | –
13 | Sc1nnc(COc2cccc3ccccc23)n1/N=C/c1c[nH]nc1-c1ccc(Cl)cc1Cl | 3.12 (≈ 6.31 µM) | 1.61 (≈ 3.26 µM) | 2.85 | 12.5 (≈ 25.2 µM) | 3.08 | 3.12 (≈ 6.31 µM) | 6.25 (≈ 12.6 µM) | 2.25 | 2.93 | – | – | – | –
14 | CC(C)=CCN1CC[C@]2(C)c3cc(O)ccc3C[C@H]1[C@H]2C [(+)-PENTAZOCINE] | – | – | – | – | – | – | – | – | – | 1.9 | 2.18 | 2.17 | 2.22
15 | Clc1cc(Cl)c2oc(N/N=C/c3c[nH]nc3-c3cc(Cl)sc3Cl)nc2c1 | 3.12 (≈ 6.99 µM) | 3.12 (≈ 6.99 µM) | 2.98 | 12.5 (≈ 28 µM) | 3.1 | 6.25 (≈ 14 µM) | 3.12 (≈ 6.99 µM) | 3.07 | 3.03 | – | – | – | –
